Results from ChEMBL document CHEMBL2169849, “Identification of antischistosomal leads by evaluating bridged 1,2,4,5-tetraoxanes, alphaperoxides, and tricyclic monoperoxides” (J Med Chem, 2012).
pIC50: −log10 of the molar value.

Assays:
Schistosoma mansoni [1] = assay: Antischistosomal activity against Schistosoma mansoni NTS incubated for 72 hrs; type: functional, organism-based
Outline: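 NTS from mechanically transformed cercariae (Liberian strain), 100 per well in Medium 199 + 5% iFCS, penicillin/streptomycin, preincubated 12–24 h at 37°C, 5% CO2. Exposed to 0.37–90 μg/ml (threefold steps) for 72 h. Scored microscopically on a viability scale (death, motility, morphology). DMSO control; duplicates, at least three experiments; IC50 from viability scores.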

Schistosoma mansoni [2] = assay: Antischistosomal activity against adult Schistosoma mansoni schistosomes incubated for 72 hrs; type: functional, organism-based
L6 = assay: Cytotoxicity against rat L6 cells incubated for […] hrs by Alamar blue assay; type: cell-based
[3] = Selectivity index, ratio of IC50 for rat L6 cells to IC50 for adult Schistosoma mansoni schistosomes
Outline: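 Ratio of L6 IC50 to adult S. mansoni IC50, both from the assays above.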

Schistosoma mansoni [4] = assay: Antischistosomal activity against adult Schistosoma mansoni infected NMRI mouse adult infection model assessed as reduction in total worm burden at 400 mg/kg administered as single dose starting from 49 days post infection; type: functional; design: scale not given: the % may be the effect or the level left
Outline: (§1)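 Mice infected subcutaneously with ~100 S. mansoni cercariae (Liberian strain). At day 49 post infection, groups of 4 NMRI mice received a single oral 400 mg/kg dose; 8–10 untreated controls. Total and female worm burden reductions calculated against untreated controls.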

Schistosoma mansoni [5] = assay: Antischistosomal activity against adult Schistosoma mansoni infected NMRI mouse adult infection model assessed as reduction in female worm burden at 400 mg/kg administered as single dose starting from 49 days post infection; type: functional; design: scale not given: the % may be the effect or the level left; outline: as §1
Schistosoma mansoni [6] = assay: Antischistosomal activity against adult Schistosoma mansoni schistosomes incubated for 72 hrs in presence of 120 uM Fe(3)-hemin; type: functional, organism-based
Outline: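 Adult worm motility assay in RPMI 1640 + 5% iFCS at 1.1–30 μg/ml. Fe(III)-hemin held at 120 μM final throughout exposure; hemin stock 1.5 mM in dilute NaOH/PBS pH 7.4. Motility scored, IC50 determined at 72 h. At least three experiments.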

HeLa = assay: Cytotoxicity against human HeLa cells incubated for 48 hrs by resazurin dye reduction assay; type: cell-based
MRC5 = assay: Cytotoxicity against human MRC5 cells incubated for 48 hrs by resazurin dye reduction assay; type: cell-based; settings: MRC5, 48 h
[7] = Selectivity index, ratio of IC50 for human MRC5 cells to IC50 for human HeLa cells; type: cell-based; settings: MRC5 cells versus HeLa cells, read-out: Ratio IC50
Schistosoma mansoni [8] = assay: Antischistosomal activity against adult Schistosoma mansoni infected NMRI mouse juvenile infection model assessed as reduction in total worm burden at 400 mg/kg administered as single dose starting from 21 days post infection; type: functional; design: scale not given: the % may be the effect or the level left
Outline: (§2)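 Juvenile model: NMRI mice infected with ~100 cercariae were given a single oral 400 mg/kg dose on day 21 post infection. Dissected four weeks after treatment, worms sexed and counted. Total and female burden reductions calculated against untreated controls.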

Schistosoma mansoni [9] = assay: Antischistosomal activity against adult Schistosoma mansoni infected NMRI mouse juvenile infection model assessed as reduction in female worm burden at 400 mg/kg administered as single dose starting from 21 days post infection; type: functional; design: scale not given: the % may be the effect or the level left; outline: as §2

| Structure (SMILES) | pIC50 (Schistosoma mansoni [1]) | pIC50 (Schistosoma mansoni [2]) | further results |
| --- | --- | --- | --- |
| CCOC(=O)CCC(OOC(C)(C)C)(C(C)=O)C(C)=O | < 3.98 | – | – |
| C1COC(OOC23CC4CC(CC(C4)C2)C3)C1 (centres undefined) | < 3.90 | – | – |
| CC(C)(C)OOC(C#N)(C#N)C1CCCC1 | 4.97 | 3.91 | – |
| O=C(C1CCCCC1)N1CC(=O)N2CCc3ccccc3C2C1 (centres undefined) [PRAZIQUANTEL] | 5.66 | – | pIC50 (L6): < 4.02 |
| CC12CCC3[C@@](C)(OO[C@]3(c3ccccc3)O1)O2 | 5.03 | 5.11 | pIC50 (L6): 4.99; Ratio IC50 [3]: 1.3; Activity (Schistosoma mansoni [4]): 6.5%; Activity (Schistosoma mansoni [5]): 15.2% |
| C[C@]12OO[C@](C)(OO1)C2CCC(=O)NC12CC3CC(CC(C3)C1)C2 (some centres undefined) | 6.10 | 4.48 | pIC50 (Schistosoma mansoni [6]): 4.41 |
| C[C@]12OO[C@](C)(OO1)C2CCC(=O)N1CCOCC1 (some centres undefined) | 4.97 | 4.43 | – |
| CCOC(=O)C(CCC#N)(OOC(C)(C)C)C(C)=O (centres undefined) | < 3.95 | – | – |
| CCOC(=O)C(Cc1ccccc1)(OOC(C)(C)C)C(C)=O (centres undefined) | 4.82 | – | – |
| COc1ccc(CC(C#N)(C#N)OOC(C)(C)C)cc1 | 5.10 | 4.39 | – |
| Cc1ccc(CC23CCC4(C)O[C@]2(C)OO[C@]3(C)O4)cc1 | 5.35 | < 3.99 | pIC50 (Schistosoma mansoni [6]): 4.87; pIC50 (L6): < 3.99; Ratio IC50 [3]: >7.7; Activity (Schistosoma mansoni [4]): 0%; Activity (Schistosoma mansoni [5]): 0% |
| CC(C)(C)OOC(C#N)(C#N)Cc1ccc(Cl)cc1 | 5.41 | 4.71 | pIC50 (Schistosoma mansoni [6]): 4.75 |
| CC(c1ccccc1)C1[C@]2(C)OO[C@@]1(C)OO2 (some centres undefined) | 5.96 | 4.73 | pIC50 (Schistosoma mansoni [6]): 4.89; pIC50 (L6): 5.66; Ratio IC50 [3]: 0.1; Activity (Schistosoma mansoni [4]): 5%; Activity (Schistosoma mansoni [5]): 4.6% |
| CC12CCC3(CC4CO4)[C@@](C)(OO[C@]3(C)O1)O2 (some centres undefined) | 4.65 | – | – |
| CCCCC12CCC3(C)O[C@]1(C)OO[C@]2(C)O3 | 4.65 | – | – |
| C=CCC(C#N)(OOC(C)(C)C)C(=O)OCC (centres undefined) | 4.36 | – | – |
| CC12CCC3[C@@](C)(OO[C@]3(c3ccc(Br)cc3)O1)O2 | 5.77 | 5.06 | pIC50 (L6): 5.09; Ratio IC50 [3]: 0.9; Activity (Schistosoma mansoni [4]): 31.3%; Activity (Schistosoma mansoni [5]): 36.4% |
| COc1ccc([C@]23OO[C@@]4(C)OC(C)(CCC42)O3)cc1 | 4.84 | 4.93 | pIC50 (L6): 4.23; Ratio IC50 [3]: 4.9; pIC50 (HeLa): 5.22; pIC50 (MRC5): 4.91; selectivity ratio [7]: 2; Activity (Schistosoma mansoni [4]): 82.8%; Activity (Schistosoma mansoni [5]): 82.9%; Activity (Schistosoma mansoni [8]): 18.9%; Activity (Schistosoma mansoni [9]): 27.3% |
| C[C@]12OO[C@](C)(OO1)C2CCC(=O)N1CCCC1 (some centres undefined) | 4.86 | < 3.93 | – |
| CCOC(=O)CNC(=O)CCC1[C@]2(C)OO[C@@]1(C)OO2 (some centres undefined) | 4.93 | < 3.98 | – |
| CC12CCC3[C@@](C)(OO[C@]3(c3ccc(Cl)cc3)O1)O2 | 4.80 | – | – |
| CC12CCC3(Cc4ccccc4)[C@@](C)(OO[C@]3(C)O1)O2 | 4.87 | < 3.96 | – |
| CC(c1ccc2ccccc2c1)C1[C@]2(C)OO[C@@]1(C)OO2 (some centres undefined) | 5.15 | 4.45 | – |
| C[C@]12OO[C@](C)(OO1)C2CCC(=O)N1CCCCCC1 (some centres undefined) | 5.26 | 4.30 | – |
| CC12CCC3(Cc4ccc([N+](=O)[O-])cc4)[C@@](C)(OO[C@]3(C)O1)O2 | 5.05 | 4.91 | pIC50 (L6): < 4.03; Ratio IC50 [3]: >7.6; Activity (Schistosoma mansoni [4]): 4.7%; Activity (Schistosoma mansoni [5]): 9.6% |
| CCOC(=O)C(C#N)(Cc1ccc(Cl)cc1)OOC(C)(C)C (centres undefined) | 5.05 | < 3.90 | – |
| C[C@]12OO[C@](C)(OO1)C2CCC(=O)NC1CCCCC1 (some centres undefined) | 5.05 | 4.18 | – |

| Structure (SMILES) | pIC50 (Schistosoma mansoni [1]) | pIC50 (Schistosoma mansoni [2]) | further results |
| --- | --- | --- | --- |
| CC(=O)C(C)(OOC(C)(C)C)C(C)=O | < 3.10 | – | – |
| CCOC(=O)CCC12CCC3(C)O[C@]1(C)OO[C@]2(C)O3 | 5.46 | < 3.98 | pIC50 (Schistosoma mansoni [6]): 4.04 |
| C[C@]12OO[C@](C)(OO1)C2CCC(=O)NCc1ccccc1 (some centres undefined) | 4.96 | < 3.99 | – |
| C[C@]12OO[C@](C)(OO1)C2CCC(=O)NCCc1ccccc1 (some centres undefined) | 5.21 | 4.18 | – |
| C=CCC12CCC3(C)O[C@]1(C)OO[C@]2(C)O3 | 4.81 | – | – |
| Cc1ccc(C(C)C2[C@]3(C)OO[C@@]2(C)OO3)cc1 (some centres undefined) | 6.22 | 4.51 | pIC50 (Schistosoma mansoni [6]): 4.39 |
| CC(c1ccc(Br)cc1)C1[C@]2(C)OO[C@@]1(C)OO2 (some centres undefined) | 6.00 | 4.47 | pIC50 (Schistosoma mansoni [6]): 4.32 |
| Cc1ccc([C@]23OO[C@@]4(C)OC(C)(CCC42)O3)cc1 | 4.34 | – | – |
| CC12CCC3[C@@](C)(OO[C@]3(C)O1)O2 | 5.05 | 4.72 | – |
| CC(C)NC(=O)CCC1[C@]2(C)OO[C@@]1(C)OO2 (some centres undefined) | 4.59 | – | – |
| C[C@]12OO[C@](C)(OO1)C2CCC(=O)N1CCCCC1 (some centres undefined) | 5.18 | < 3.96 | – |
| CCOC(=O)C(C#N)(CC(C)=O)OOC(C)(C)C (centres undefined) | 4.42 | – | – |
| CCOC(=O)C(Cc1ccccc1)(OOC(C)(C)C)C(=O)OCC | 4.84 | 4.23 | – |
| C#CCC12CCC3(C)O[C@]1(C)OO[C@]2(C)O3 | 5.09 | 4.08 | – |
| CC12CCC3(CCC(=O)O)[C@@](C)(OO[C@]3(C)O1)O2 | < 3.46 | – | – |
| CC(C)C(C#N)(C#N)OOC(C)(C)C | 3.53 | – | – |
| CC(c1ccc(Cl)cc1)C1[C@]2(C)OO[C@@]1(C)OO2 (some centres undefined) | 6.40 | 4.45 | pIC50 (Schistosoma mansoni [6]): 4.60 |
| CC12CCC3(CCC(=O)NC45CC6CC(CC(C6)C4)C5)[C@@](C)(OO[C@]3(C)O1)O2 | 3.67 | – | – |
| CC12CCC3(CCC#N)[C@@](C)(OO[C@]3(C)O1)O2 | < 3.42 | – | – |
| C[C@H]1[C@H](OC(=O)CCC(=O)O)O[C@@H]2O[C@@]3(C)CC[C@H]4[C@H](C)CC[C@@H]1[C@@]24OO3 [ARTESUNATE] | 5.30 | 4.41 | pIC50 (Schistosoma mansoni [6]): 4.41; pIC50 (L6): 5.82; Ratio IC50 [3]: 0.04; pIC50 (HeLa): 5.49; pIC50 (MRC5): 5.17; selectivity ratio [7]: 2 |
| CCOC(=O)C(C#N)(Cc1ccccc1)OOC(C)(C)C (centres undefined) | 4.17 | – | – |
| CC12CCC3(CCC(=O)N4CCOCC4)[C@@](C)(OO[C@]3(C)O1)O2 | < 3.54 | – | – |
| CCOC(=O)CC(C)C(C#N)(C#N)OOC(C)(C)C (centres undefined) | 3.80 | – | – |
| CC12CCC3(C)[C@@](C)(OO[C@]3(C)O1)O2 | 3.74 | – | – |
| CC(C)(C)OOC(C#N)(C#N)Cc1ccccc1 | 5.30 | 4.83 | pIC50 (L6): 4.00; Ratio IC50 [3]: 6.4; Activity (Schistosoma mansoni [4]): 0%; Activity (Schistosoma mansoni [5]): 0% |
| CCCCC(OOC(C)(C)C)(C(C)=O)C(=O)OCC (centres undefined) | 4.58 | – | – |
| Cc1ccc(CC2[C@]3(C)OO[C@@]2(C)OO3)cc1 (some centres undefined) | 5.92 | 4.40 | pIC50 (Schistosoma mansoni [6]): < 3.90 |
